The target of series [1] is Cathepsin S (Homo sapiens) (UniProt P25774). Briefly: Inhibition of human recombinant cathepsin S using Z-Val-Val-Arg-AMC as substrate at 50 uM preincubated for 10 mins prior to substrate addition measured after 30 mins by fluorescence spectrophotometric analysis relative to control.
The next series addresses T1, Cannabinoid receptor 2 (Rattus norvegicus, UniProt Q9QZN9).
T1 sequence (Q9QZN9 whole entry): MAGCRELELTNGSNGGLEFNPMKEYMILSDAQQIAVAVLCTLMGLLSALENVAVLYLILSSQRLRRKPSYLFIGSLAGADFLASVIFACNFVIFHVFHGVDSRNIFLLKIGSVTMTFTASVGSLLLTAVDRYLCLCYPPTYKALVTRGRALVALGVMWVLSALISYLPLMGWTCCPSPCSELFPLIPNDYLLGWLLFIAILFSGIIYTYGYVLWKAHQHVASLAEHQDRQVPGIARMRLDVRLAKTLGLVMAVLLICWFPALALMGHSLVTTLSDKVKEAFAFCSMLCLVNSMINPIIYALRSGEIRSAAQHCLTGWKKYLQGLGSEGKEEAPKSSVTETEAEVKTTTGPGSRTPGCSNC
As to the kind of experiment: Displacement of [3H]CP55940 from CB2 receptor in rat spleen homogenate after 90 mins. It counts as tissue-based. Summed up:
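Rat brain (CB1) or spleen (CB2) membranes, homogenized in tris/NaCl/MgCl2 pH 7.4, competed against 0.5 nM [3H]CP55940 in 50 mM Tris-HCl, 2 mM EDTA, 5 mM MgCl2, 0.2 mg/mL BSA, pH 7.4; 90 min incubation. Nonspecific binding with 1 µM WIN (CB1) or 1 µM SR144528 (CB2); triplicates averaged.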

The subject of series [2] is Mus musculus. As to the kind of experiment: Anticonvulsant activity in ip dosed Swiss albino mouse assessed as protection against picrotoxin-induced seizure administered 30 mins prior to picrotoxin-challenge measured after 0.5 hrs. The series is classed as functional. The note with it: read-out: MED. In a few lines: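 Mice, either sex, 20-25 g, given compound i.p. at 30, 100 and 300 mg/kg. Thirty minutes later, picrotoxin 3.15 mg/kg was injected s.c. in 0.01 mL/g body weight. Animals were isolated and watched for 45 min for a threshold convulsion, and protection was scored as its absence. Examined at 0.5 and 4 h. Value reported is the minimum dose active in half or more of the mice (n = 3).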

The species named for series [3] is Rattus norvegicus. As to the kind of experiment: Neuroprotective activity in Wistar rat chronic constriction injury model assessed as inhibition of nitric oxide production in sciatic nerve after 2 hrs by Griess method relative to control. The series is classed as functional. Summed up: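 Wistar rats of either sex (200-250 g) with chronic constriction of the left sciatic nerve. On day 9 post-injury, compound given i.p. in 30% v/v PEG 400; tissue taken 2 h after dosing. Nitrate reduced to nitrite, nitrite measured colorimetrically with Griess reagent against a standard curve. Results expressed as percentage of vehicle-treated control; n = 4.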

The test system of series [4] is Mus musculus. As to the kind of experiment: Antiinflammatory activity in Swiss albino mouse assessed as inhibition of LPS-induced TNFalpha production at 100 mg/kg, ip administered 30 mins prior to LPS-challenge measured after 90 mins by ELISA relative to control. The note with it: route intraperitoneal. It counts as functional. Summed up: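 Swiss albino mice (20–25 g, either sex) dosed i.p. with 100 mg/kg in 10 mL/kg; LPS 1.0 mg/kg in sterile PBS i.p. given 30 min later. Blood taken 90 min after LPS, plasma TNF measured by ELISA, expressed as % inhibition versus vehicle-treated control; n = 4, one-way ANOVA with Dunnett's test.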

In series [5] the test system is Rattus norvegicus. Briefly: Antinociceptive activity in ip dosed Wistar rat partial sciatic nerve ligation model assessed as reversal of mechanical allodynia after 30 mins. The series is classed as functional. The following applies: 0.5 h. In a few lines:
(§1)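 Wistar rats (200–250 g) with nerve injury, compounds i.p. in 30% v/v PEG 400; dose–response curves in each sensory test (spontaneous pain and cold allodynia as paw withdrawal duration; tactile allodynia and hyperalgesia as withdrawal threshold). ED50 linearly interpolated between doses just above and below 50% response; time of peak effect recorded.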

Series [6] has as its system Rattus norvegicus. As to the kind of experiment: Antinociceptive activity in ip dosed Wistar rat partial sciatic nerve ligation model assessed as reversal of spontaneous pain response after 30 mins. The series is classed as functional. The following applies: 0.5 h. Summed up: as §1
Series [7] deals with Rattus norvegicus. As to the kind of experiment: Antinociceptive activity in Wistar rat chronic constriction injury model assessed as reversal of mechanical allodynia at 100 mg/kg, ip after 120 mins (reference value: 5.3 +/- 0.5%). The series is classed as functional. The following applies: route intraperitoneal.
The test system of series [8] is Rattus norvegicus. As to the kind of experiment: Antinociceptive activity in Wistar rat chronic constriction injury model assessed as reversal of mechanical allodynia at 100 mg/kg, ip after 30 mins (reference value: 4.7 +/- 2.1%). It counts as functional. The following applies: route intraperitoneal.
Series [9] relates to Rattus norvegicus. As to the kind of experiment: Antinociceptive activity in Wistar rat partial sciatic nerve ligation model assessed as reversal of cold allodynia at 100 mg/kg, ip after 60 mins (reference value: 2.5 +/- 0.3%). It counts as functional. The note with it: route intraperitoneal.
For series [10], the system named is Rattus norvegicus. Briefly: Antinociceptive activity in Wistar rat partial sciatic nerve ligation model assessed as reversal of cold allodynia at 100 mg/kg, ip after 30 mins (reference value: 4.1 +/- 1.0%). The series is classed as functional. The following applies: route intraperitoneal.
Series [11] concerns Rattus norvegicus. Briefly: Antinociceptive activity in Wistar rat chronic constriction injury model assessed as reversal of cold allodynia at 100 mg/kg, ip after 120 mins (reference value: 5.4 +/- 1.9%). It counts as functional. The note with it: route intraperitoneal.
The subject of series [12] is Rattus norvegicus. As to the kind of experiment: Antinociceptive activity in Wistar rat partial sciatic nerve ligation model assessed as reversal of tactile allodynia at 100 mg/kg, ip after 120 mins relative to control. The series is classed as functional. The note with it: route intraperitoneal.
Series [13] has as its system Rattus norvegicus. Briefly: Antinociceptive activity in Wistar rat partial sciatic nerve ligation model assessed as reversal of tactile allodynia at 100 mg/kg, ip after 60 mins (reference value: 12.5 +/- 1.2%). It counts as functional. The note with it: route intraperitoneal.
Series [14] has as its system Rattus norvegicus. As to the kind of experiment: Antinociceptive activity in Wistar rat chronic constriction injury model assessed as reversal of tactile allodynia at 100 mg/kg, ip after 60 mins (reference value: 1.3 +/- 0.3%). The series is classed as functional. The following applies: route intraperitoneal.
Series [15] deals with Rattus norvegicus. As to the kind of experiment: Antinociceptive activity in Wistar rat chronic constriction injury model assessed as reversal of tactile allodynia at 100 mg/kg, ip after 30 mins (reference value: 3.4 +/- 0.8%). The following applies: route intraperitoneal. It counts as functional.
The test system of series [16] is Rattus norvegicus. Briefly: Antinociceptive activity in Wistar rat partial sciatic nerve ligation model assessed as reversal of spontaneous pain response at 100 mg/kg, ip after 30 mins (reference value: 3.2 +/- 0.3%). The note with it: route intraperitoneal. It counts as functional.
For series [17], the system named is Rattus norvegicus. As to the kind of experiment: Antinociceptive activity in Wistar rat chronic constriction injury model assessed as reversal of spontaneous pain response at 100 mg/kg, ip after 30 mins (reference value: 8.9 +/- 4.6%). The note with it: route intraperitoneal. The series is classed as functional.
Series [18] has as its system Mus musculus. Briefly: Antinociceptive activity in Swiss albino mouse assessed as inhibition of formalin-induced flinching at 100 mg/kg administered 30 mins prior to test measured for 10 to 30 mins relative to control. The series is classed as functional.
The subject of series [19] is Mus musculus. Briefly: Antinociceptive activity in Swiss albino mouse assessed as inhibition of acetic acid-induced writhing at 100 mg/kg administered 30 mins prior to acetic acid-challenge measured for 30 mins relative to control. It counts as functional. Summed up:
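Swiss albino mice (20–25 g, either sex); writhing induced by i.p. 0.1 mL of 2.0% v/v acetic acid given half an hour after test compound dosing.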

Series [20] relates to Mus musculus. As to the kind of experiment: Neurotoxicity in Swiss albino mouse assessed as minimal motor impairment at 300 mg/kg after 0.5 hrs by rotarod test. It counts as toxicity, organism-based. Also on record: dose 300 mg/kg. The note with it: in vivo. Summed up: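 Swiss albino mice of either sex, 20-25 g, dosed at 30, 100 and 300 mg/kg, three per group. Minimal motor impairment scored by rotarod at 0.5 and 4.0 h after dosing. Reported value is the lowest dose giving impairment in half or more of the mice.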

The values that follow come from ChEMBL document CHEMBL2412964, “Discovery of novel tetrahydro-pyrazolo [4,3-c] pyridines for the treatment of neuropathic pain: synthesis and neuropharmacology” (Eur J Med Chem, 2013).

Cathepsin S (Homo sapiens), sequence (P25774 115-331 limits assumed): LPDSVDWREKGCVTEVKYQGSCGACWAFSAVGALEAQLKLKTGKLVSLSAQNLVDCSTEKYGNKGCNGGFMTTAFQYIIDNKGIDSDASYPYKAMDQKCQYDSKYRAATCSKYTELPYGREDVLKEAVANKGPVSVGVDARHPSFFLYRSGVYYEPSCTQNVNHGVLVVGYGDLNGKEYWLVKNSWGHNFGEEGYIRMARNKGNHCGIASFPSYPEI

Regarding `CCN1CCc2c(c(C(C)(C)C)nn2C(=O)Nc2c(C)cccc2C)C1`, in series [1], the inhibition is 34.1%. The compound further had an IC50 at Cannabinoid receptor 2 of over 1 µM. Moreover, in the series on Mus musculus [2], the minimal effective dose was determined as 100 mg/kg. The “inhibition (INH)” value in the series listed under Rattus norvegicus [3] is given as 68.7%. Moreover, the inhibition in vivo at 100 mg/kg in the series with Mus musculus [4] stood at 77.6%; in the series on Mus musculus [18], 68%; in the series on Mus musculus [19] it was 73.7%. In addition, the figures for the ED50 in the series with Rattus norvegicus [5] and in the series with Rattus norvegicus [6] were 23.6 mg/kg and 8.1 mg/kg, respectively. The Activity came to 78.9% in the series with Rattus norvegicus [7]; 69.4% in the series with Rattus norvegicus [8]; 56% in the series with Rattus norvegicus [9]; 58.3% in the series on Rattus norvegicus [10]; 18.8% in the series with Rattus norvegicus [11]; 46.6% with Rattus norvegicus [12]. In addition, the Activity in the series with Rattus norvegicus [13] was 61.6%; with Rattus norvegicus [14] it was 54.5%; in the series with Rattus norvegicus [15], 90.1%; with Rattus norvegicus [16], 93.9%; with Rattus norvegicus [17] it was 95%; in the series with Mus musculus [20], “Non-toxic”.

As to `CCN1CCc2c(c(C(C)(C)C)nn2C(=O)Nc2ccc(Br)cc2)C1`, in [1], the inhibition is 39.9%. For the same compound, the IC50 at Cannabinoid receptor 2 was over 1 µM. For the same compound, the minimal effective dose in the series with Mus musculus [2] amounted to 100 mg/kg. In addition, in the series filed under Rattus norvegicus [3], the “inhibition (INH)” value was determined as 47.8%. For the same compound, the values for the inhibition in vivo at 100 mg/kg with Mus musculus [4], in the series with Mus musculus [18] and in the series with Mus musculus [19] were 86.4%, 72.1% and 72.8%, respectively. For the same compound, the ED50 in the series with Rattus norvegicus [5] and in the series with Rattus norvegicus [6] was 29 mg/kg in each case. The Activity in the series on Rattus norvegicus [7] is 65.3%; with Rattus norvegicus [8], 81.9%; in the series with Rattus norvegicus [9], 50.6%; with Rattus norvegicus [10], 55.4%; with Rattus norvegicus [11], 56.9%; with Rattus norvegicus [12], 44.9%. Also, the Activity with Rattus norvegicus [13] is given as 44.9%; with Rattus norvegicus [14], 58.2%; in the series with Rattus norvegicus [15] it was 66.7%; with Rattus norvegicus [16], 90.4%; in the series on Rattus norvegicus [17] it was 90.6%; with Mus musculus [20], “Non-toxic”.

In the case of `CCN1CCc2c(c(C(C)(C)C)nn2C(=O)Nc2ccc(C)cc2C)C1`, the inhibition in series [1] came out at 12.1%. At Cannabinoid receptor 2, this compound showed an IC50 of over 1 µM. The minimal effective dose with Mus musculus [2] turned out to be 300 mg/kg. For the same compound, the “inhibition (INH)” value in the series listed under Rattus norvegicus [3] is 65.4%. Also, the results for the inhibition in vivo at 100 mg/kg in the series with Mus musculus [4], with Mus musculus [18] and with Mus musculus [19] were 58.9%, 59.9% and 71.1%, respectively. Also, the results for the 50% effective dose (ED50) in the series on Rattus norvegicus [5] and in the series on Rattus norvegicus [6] were 31.8 mg/kg and 7.4 mg/kg, respectively. Further, the Activity with Rattus norvegicus [7] stood at 67.5%; in the series with Rattus norvegicus [8], 93.8%; with Rattus norvegicus [9], 52.7%; in the series with Rattus norvegicus [10], 62.1%; in the series on Rattus norvegicus [11], 40.4%; with Rattus norvegicus [12], 88.4%. Besides, the Activity with Rattus norvegicus [13] is on record as 50.4%; with Rattus norvegicus [14], 54.5%; with Rattus norvegicus [15] it was 69.7%; with Rattus norvegicus [16], 89.9%; with Rattus norvegicus [17], 85.4%; in the series with Mus musculus [20], “Non-toxic”.
